Our source for the B-score values is PubChem BioAssay AID2247 (Johns Hopkins Ion Channel Center, 2010).

The campaign covered roughly 300,000 compounds. About 1,200 (0.4%) were called active.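 The calls were made as follows: active = B-score over 3 SD under the library average, no early fluorescence shift, positive overall ratio signal; inactive = the rest.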 Many of the other results were omitted from the sample, so actives are more common in it than they were.

Short transient receptor potential channel 4 (Mus musculus), sequence (Q9QUQ5 whole entry, looked up): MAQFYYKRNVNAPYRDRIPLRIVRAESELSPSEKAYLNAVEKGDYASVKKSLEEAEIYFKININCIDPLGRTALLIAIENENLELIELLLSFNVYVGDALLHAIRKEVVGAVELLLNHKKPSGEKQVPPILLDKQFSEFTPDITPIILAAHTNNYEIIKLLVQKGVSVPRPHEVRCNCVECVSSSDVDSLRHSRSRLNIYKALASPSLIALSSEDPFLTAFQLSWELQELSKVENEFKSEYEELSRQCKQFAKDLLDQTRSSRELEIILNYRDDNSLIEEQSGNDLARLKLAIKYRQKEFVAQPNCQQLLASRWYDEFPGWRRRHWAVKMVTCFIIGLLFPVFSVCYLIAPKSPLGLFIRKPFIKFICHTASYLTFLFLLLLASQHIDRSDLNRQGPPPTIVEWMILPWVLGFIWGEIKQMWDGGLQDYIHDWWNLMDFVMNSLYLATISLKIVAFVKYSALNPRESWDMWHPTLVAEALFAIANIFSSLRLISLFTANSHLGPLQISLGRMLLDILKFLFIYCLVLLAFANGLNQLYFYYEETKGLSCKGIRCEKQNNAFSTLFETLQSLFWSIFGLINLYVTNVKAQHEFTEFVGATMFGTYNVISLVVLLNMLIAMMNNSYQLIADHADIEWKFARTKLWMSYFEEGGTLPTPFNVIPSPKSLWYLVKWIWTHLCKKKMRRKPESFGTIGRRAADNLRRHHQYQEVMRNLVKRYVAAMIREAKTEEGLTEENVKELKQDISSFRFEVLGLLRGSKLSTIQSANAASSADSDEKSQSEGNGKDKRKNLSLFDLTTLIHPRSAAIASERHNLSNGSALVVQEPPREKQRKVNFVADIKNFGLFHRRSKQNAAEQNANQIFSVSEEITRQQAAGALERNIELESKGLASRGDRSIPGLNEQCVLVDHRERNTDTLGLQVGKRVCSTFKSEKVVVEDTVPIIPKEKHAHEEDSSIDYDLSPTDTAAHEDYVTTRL

The target in the assay is Short transient receptor potential channel 4 (Mus musculus) (UniProt Q9QUQ5). Nature of the assay: blockers of DAMGO-evoked TRPC4 calcium flux – Fluo4 calcium, HEK293 TRPC4beta/mu-opioid cells, primary screen (AID 2247). To be noted: at 10 µM; stronger effect = lower value. In a few lines:
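Test system – stable TRPC4beta/mu-opioid receptor HEK293 cells · Probe or stimulus – DAMGO, a submaximal dose followed by a maximal one · Dosing – one concentration per compound · Signal – Fluo4 calcium fluorescence by kinetic imaging, 5 s 1 Hz baseline · Evaluation – per-well B score of integrated baseline-normalized Fluo4 ratio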
For orientation: Calcium flux is commonly read through the fluorescence of an indicator in the cells.
For `N#Cc1c(NC(=O)C2CCCO2)sc2c1CCCCC2` (configuration not stated), the B-score entry was “inactive”.

For the compound `COc1ccc(CN(C)Cc2nc3cc(OC)c(OC)cc3c(=O)[nH]2)c(OC)c1`, the B-score result is “inactive”.

For `CCCCn1c(N)c(N(CCOC)C(=O)c2cccc(S(=O)(=O)N3CCCCC3)c2)c(=O)[nH]c1=O`, the B-score entry was “inactive”.

Take `Cc1onc(-c2c(Cl)cccc2Cl)c1C(=O)NNC(=O)c1c(-c2c(Cl)cccc2Cl)noc1C`: the B-score entry is “inactive”.

With `Cc1onc(-c2c(Cl)cccc2Cl)c1C(=O)c1c[nH]c(C(=O)NC2CC2)c1`, the B-score result was “inactive”.

As for `Nc1ccc(C(=O)N2CCN(S(=O)(=O)c3ccc(Cl)cc3)CC2)cc1[N+](=O)[O-]`, the B-score result was “inactive”.

With `Cc1ccc(NC(=O)CSc2nc(=O)n(CCN(C)C)c3c2CCCC3)c(C)c1`, the B-score entry is “inactive”.

As for `Oc1ccc(-c2nnc(Nc3ccccc3)c3ccccc23)cc1`, the B-score entry was “inactive”.

Consider `COc1ccc(-n2ncc3c(N4CCc5ccccc54)ncnc32)cc1`, for which the B-score was -7 (active).

For `COc1cc2ccccc2cc1C(=O)N1CCOCC1`, the B-score entry was “inactive”.

As for `COc1ccc(/C(C)=N/N2CCOCC2)c(O)c1`, the B-score result was “inactive”.

Take `Cc1sc(NC(=O)C2C3CCC(O3)C2C(=O)O)c(C(=O)OC(C)C)c1-c1ccc(Cl)cc1` (configuration not stated): the B-score entry was “inactive”.

Take `CCOc1ccc2nc(N3CCCN(C(=O)Nc4ccccc4C)CC3)c(C#N)cc2c1`: the B-score entry is “inactive”.

`CCc1ccc(C(CNc2nc(C(F)(F)F)nc3ccccc23)N(C)C)cc1` (configuration not stated): the B-score was -7 (active).

Regarding `OCC1(CCc2ccccc2)CCN(Cc2ccc3nsnc3c2)CC1`, the B-score is -7 (active).

On to `CCC(C)OC(=O)C(C)Oc1ccc(-c2ccccc2)cc1` (configuration not stated), for which the B-score entry is “inactive”.

Turning to `Fc1ccccc1COc1ccccc1CNCc1ccncc1`, the B-score was -7 (active).

As to `Cc1cc(C)c(S(=O)(=O)NCC(c2ccc3c(c2)OCO3)N2CCOCC2)c(C)c1` (configuration not stated), the B-score result was “inactive”.

On to `CCC(O)C1CCN(Cc2cn(-c3ccc(OC)cc3)nc2-c2cccc(F)c2)CC1` (configuration not stated), for which the B-score was -8 (active).

Take `Cc1cc(CNC(=O)c2cccc([N+](=O)[O-])c2)c2ccccc2n1`: the B-score entry was “inactive”.

Regarding `CC(C)Cc1nc(Cl)c(C#N)c2c1CCC2`, the B-score result is “inactive”.

For `CC1CN(CCCOc2ccccc2-c2ccccc2)CC(C)O1` (configuration not stated), the B-score result is “inactive”.

Regarding `Cc1cc(NC(=O)CN2C(=O)NC(C)(CCc3ccccc3)C2=O)no1` (configuration not stated), the B-score entry is “inactive”.

Consider `COc1cc(CN2CCC(C(N)=O)CC2)ccc1OCc1ccccc1`, for which the B-score entry was “inactive”.

Regarding `COc1ccc2[nH]c(=O)c(CN(Cc3cccnc3)S(=O)(=O)c3ccccc3F)cc2c1`, the B-score entry is “inactive”.

Take `O=C(CCN1CCc2ccccc2C(O)(c2ccccc2)C1)c1ccc2c(c1)OCCO2` (configuration not stated): the B-score is -7 (active).

Regarding `CC(C)Oc1ccc(CCC(=O)NNC(=S)NCc2ccccc2)cc1`, the B-score was -6 (active).

As for `O=C(NNC(=S)NCc1ccccc1)c1ccc(OC(F)F)cc1`, the B-score entry is “inactive”.

Regarding `COc1cccc(N(CC(=O)NCc2ccccc2)C(=O)CCC(=O)Nc2nccs2)c1`, the B-score entry is “inactive”.

For the compound `Nc1cc(N)nc(SCc2cccc(F)c2)n1`, the B-score entry was “inactive”.

Regarding `Cc1cccc2cc(CN(Cc3ccc4c(c3)OCO4)Cc3nnnn3C3CCCC3)c(=O)[nH]c12`, the B-score entry is “inactive”.

For `Cc1cccc(NS(=O)(=O)c2ccc(C)c(C(N)=O)c2)c1`, the B-score entry was “inactive”.

Consider `O=S(=O)(O)Oc1c[nH]c2ccccc12`, for which the B-score result was “inactive”.

For the compound `Cc1ccccc1N(C(=O)Cc1cccs1)C(C(=O)NC1CCCCC1)c1cn(C)nc1C` (configuration not stated), the B-score entry was “inactive”.

Regarding `O=[N+]([O-])c1ccccc1Nc1ccc(O)cc1`, the B-score was -6 (active).

As for `CSc1ccc(/C=N\NC(=O)CC(=O)NC(C)C)cc1`, the B-score was -8 (active).

Consider `COc1cc(CN2CCCC(C(=O)c3ccc(SC)cc3)C2)cc(Cl)c1O` (configuration not stated), for which the B-score entry is “inactive”.

For `Oc1ccc(/C=N/Nc2nc(-c3ccccc3F)nc3ccccc23)c(O)c1`, the B-score result was “inactive”.

In the case of `O=C(O)c1n[nH]nc1-c1ccccc1`, the B-score entry was “inactive”.

As for `Cc1ccnc(N2CCN(C(=O)CSc3nc4ccccc4nc3N3CCCCC3)CC2)c1`, the B-score entry is “inactive”.

As to `CCOc1ccc(Cn2c(SCCCCC#N)nc3c2c(=O)n(C)c(=O)n3C)cc1OCC`, the B-score is -5 (active).

For `CCN1CCN(CC(=O)Nc2sc3c(c2C#N)CCC3)CC1`, the B-score entry is “inactive”.

As for `O=C(CN1CCOc2ccccc21)N1CCC(Cc2ccccc2)CC1`, the B-score result was “inactive”.

Turning to `Cc1ccc2nc(C)cc(N/N=C/c3ccc(F)cc3)c2c1`, the B-score entry is “inactive”.

`CC1C(=O)N2CCCc3cc(S(=O)(=O)NCc4ccc(F)cc4)cc1c32` (configuration not stated): the B-score entry is “inactive”.

Consider `O=C(O)c1ccccc1C(=O)Nc1ccccc1[N+](=O)[O-]`, for which the B-score entry was “inactive”.

Regarding `COc1ccc(-c2n[nH]c(C)c2-c2ccccc2OC)c(O)c1`, the B-score is -6 (active).

Regarding `CCCCCn1c(=O)[nH]c2cc(C(=O)NCCCN3CCCCC3C)ccc2c1=O` (configuration not stated), the B-score entry is “inactive”.

Take `CCN(CC)CCN(C(=O)c1cc(Cl)sc1Cl)c1nc2cc3c(cc2s1)OCO3`: the B-score entry was “inactive”.

`CC(C)c1ccc(S(=O)(=O)N2CCC3(CC2)OCCO3)cc1`: the B-score entry is “inactive”.

With `CC(C)Sc1ncnc2c1cnn2-c1ccccc1`, the B-score entry was “inactive”.

As for `CN(Cc1ccccc1F)C(=O)C(Cc1ccccc1)NC(=O)c1ccccc1` (configuration not stated), the B-score result was “inactive”.

Consider `CC(C)n1c(-c2cccs2)nc2ccccc21`, for which the B-score result is “inactive”.

With `N#C/C(=C/c1ccc(Cl)cc1)NC(=O)c1ccccc1`, the B-score result is “inactive”.

As to `O=[N+]([O-])c1ccccc1S(=O)(=O)Nc1cccc2cccnc12`, the B-score result was “inactive”.

In the case of `Cc1nc2c(c(C)nn2-c2ccccc2)c(C)c1C`, the B-score entry was “inactive”.

For `COc1ccc(CN2CCCC(C(=O)c3ccc(Cl)cc3)C2)cc1Cn1cncn1` (configuration not stated), the B-score is -7 (active).

In the case of `CCCCN(Cc1ccccc1)C(=O)C1CCN(Cc2sccc2C)CC1`, the B-score was -6 (active).

On to `Cc1nc2ccccc2n1C(=O)N1CCOCC1`, for which the B-score result was “inactive”.

As for `CC(C)(C)c1cc2cccnc2n1Cc1cccc(F)c1`, the B-score was -6 (active).

In the case of `O=C(O)C(F)(F)C(NCc1ccccc1)c1ccccc1` (configuration not stated), the B-score result is “inactive”.

Consider `CCc1ccc(C(=O)COC(=O)c2ccco2)cc1`, for which the B-score result is “inactive”.

Regarding `COc1cc(CNC2CCCCC2)c(Br)cc1OC1CCCC1`, the B-score result was “inactive”.

Consider `CCC1CCCCN1S(=O)(=O)Cc1ccccc1Cl` (configuration not stated), for which the B-score entry is “inactive”.

Take `COc1cccc2cc(C(N)=O)/c(=N\NC(=O)c3ccccc3)oc12`: the B-score is -6 (active).

Turning to `CCN(CC)S(=O)(=O)c1ccc(Cl)c(C(=O)NCCN2CCOCC2)c1`, the B-score result is “inactive”.

With `CCCn1nc(NS(=O)(=O)c2ccc(F)cc2)c2cc3ccccc3nc21`, the B-score entry was “inactive”.

Consider `CCCCCCCCCOC1OC(CO)C(O)C(O)C1NC(C)=O` (configuration not stated), for which the B-score result is “inactive”.

`c1ccc(-c2ccccc2OCCN2CCCCC2)cc1`: the B-score entry is “inactive”.

On to `COc1ccc(Cc2nc3ccc(C(=O)NCC4CCOCC4)cc3o2)cc1OC`, for which the B-score result was “inactive”.

For the compound `CSc1ccc(/C=N/NC(=O)c2cccc(Cl)c2)cc1`, the B-score entry is “inactive”.

As to `O=C(c1cccc(C(=O)N2CCN(c3ccc(F)cc3)CC2)c1)N1CCN(c2ccc(F)cc2)CC1`, the B-score is -8 (active).

Turning to `COc1cc(C(F)(F)F)nc2c(Br)c(C(C)(C)C)nn12`, the B-score was -6 (active).

As for `Clc1ccc(COn2c(-c3ccc(Cl)cc3Cl)nc3ncccc32)cc1`, the B-score was -9 (active).

Take `CCc1ccc(NC(=O)CN2CCC(C(=O)c3ccc(OC)cc3)CC2)cc1`: the B-score entry is “inactive”.

`CC(C)n1c(COc2ccccc2)nc2ccccc21`: the B-score entry is “inactive”.

Consider `Cn1c(=O)[nH]c(=O)c2c1nc(NCCCn1ccnc1)n2Cc1cccc(Br)c1`, for which the B-score result was “inactive”.

As for `COc1ccccc1CN1CCN(C(c2ccccc2)c2ccccc2)CC1`, the B-score result is “inactive”.

Consider `O=C(COC(=O)c1ccc(F)cc1)NCCCc1ccccc1`, for which the B-score result was “inactive”.

Turning to `CC(=O)Nc1ccc(NC(=O)COc2ccccc2C(=O)Nc2cccc(Cl)c2Cl)cc1`, the B-score entry was “inactive”.

For `N#Cc1cccc(Nc2c3c(nc4ccccc24)CCCC3)c1`, the B-score entry was “inactive”.

Take `O=C(NC1CC1)C1CCCN(C(=O)NC2CCCCC2)C1` (configuration not stated): the B-score result was “inactive”.

As for `Cc1c(CCOC(=O)CC23CC4CC(CC(C)(C4)C2)C3)sc[n+]1Cc1ccc([N+](=O)[O-])cc1`, the B-score entry is “inactive”.

As for `N#Cc1c(NC(=O)CCCl)sc2c1CCCCC2`, the B-score entry was “inactive”.

For the compound `Cc1cc(C(C)(C)C)n2nc(C)c(-c3ccccc3)c2n1`, the B-score entry was “inactive”.

Turning to `CCOC(=O)c1cc(C#N)c(N2CCCCC2)nc1-c1ccccc1`, the B-score is -8 (active).

Regarding `CC1CCN(CCCn2c(SCC(=O)NC3CCCC3)nc3ccccc3c2=O)CC1`, the B-score result was “inactive”.

On to `Cc1ccc(O)c(CNc2nc3ccccc3[nH]2)c1`, for which the B-score is -7 (active).

In the case of `CCC1(c2ccccc2)NC(=O)N(CC(=O)c2ccc3c(c2)OCO3)C1=O` (configuration not stated), the B-score entry is “inactive”.

Take `CCCCC(c1nnnn1CS(=O)(=O)c1ccc(C)cc1)N1CCC(C(N)=O)CC1` (configuration not stated): the B-score entry was “inactive”.

`CCc1nn(CCCC(=O)Nc2ccc(C)c(C)c2)c(=O)c2cc3occc3n12`: the B-score result is “inactive”.

Turning to `COc1ccc(-n2ncc3c(SCC(=O)NNC(C)=O)ncnc32)cc1`, the B-score result was “inactive”.

Regarding `COc1ccc(CCN2C(=O)C(C)=C(C)C2=O)cc1OC`, the B-score entry is “inactive”.

For the compound `Cc1ccc(NS(=O)(=O)c2ccc(C)c(NC(=O)COc3ccc4ccccc4c3)c2)c(C)c1`, the B-score result was “inactive”.

Take `CCOC(=O)c1cc(C)nc(S(C)(=O)=O)c1C#N`: the B-score result was “inactive”.

Consider `CN(C)c1ccc(NC(=O)CN2C3CCCC2CC(NC(=O)c2ccccc2)C3)cc1` (configuration not stated), for which the B-score is -9 (active).

Consider `CC(C)c1nc(N2CCOCC2)c(C#N)c2c1COC(C)(C)C2`, for which the B-score result was “inactive”.

Take `CN1CCNC(=O)C1CC(=O)N1CC=C(c2ccc(F)cc2)CC1` (configuration not stated): the B-score result is “inactive”.

Take `Clc1ccc(-c2ncc3ccccn23)c(Cl)c1`: the B-score result was “inactive”.

`Cc1cccc(-c2ncc(CN3CCC(CO)(CCCc4ccccc4)CC3)cn2)c1`: the B-score result was “inactive”.

Turning to `COCCn1c(SC(C)C(=O)NC2CC2)nnc1-c1cccc(C)c1` (configuration not stated), the B-score result was “inactive”.

For the compound `O=C(OCC(=O)N1CCCC1=O)c1cc(S(=O)(=O)N2CCOCC2)ccc1Cl`, the B-score entry was “inactive”.

Take `CN(C)c1cc(N)c2ccccc2n1` (tested in a mixture with another compound): the B-score was -5 (active).

On to `COc1ccccc1NC(=S)NC(=O)C(C)C`, for which the B-score entry was “inactive”.

Consider `Cc1ccc(-c2cc(=O)[nH]c(NCc3ccccc3)n2)cc1`, for which the B-score entry is “inactive”.

For the compound `CC1CC(C)CN(CCCNC(=O)c2csc3c2CCCCC3)C1` (configuration not stated), the B-score result is “inactive”.

For `COc1ccc(CCN(C)C(=O)C2CCCN(Cc3ccc(OC)c(OC)c3)C2)cc1OC` (configuration not stated), the B-score entry is “inactive”.
